Assay results published in ChEMBL document CHEMBL3112441, “Synthesis, anticonvulsant activity and molecular properties prediction of dialkyl 1-(di(ethoxycarbonyl)methyl)-2,6-dimethyl-4-substituted-1,4-dihydropyridine-3,5-dicarboxylates” (Eur J Med Chem, 2014).

Key:
Rattus norvegicus [1] = assay: Anticonvulsant activity in Wistar albino rat assessed as protection against maximal electroshock-induced electroconvulsive seizures at 10 mg/kg, po pretreated for 1 hr followed by maximal electroshock challenge relative to control; type: functional
Summary of the method: (§1)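 Adult male Wistar rats (150–250 g), six per group, dosed orally 10 mg/kg as suspension in 0.5% sodium carboxymethylcellulose; vehicle control. After 1 h, maximal electroshock of 150 mA for 0.2 s was given via corneal electrodes. Duration of hind limb extension was recorded, and its abolition or reduction was taken as the anticonvulsant index. Values are mean ± SEM, n = 6, analysed by one-way ANOVA with Dunnett's test.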

Rattus norvegicus [2] = assay: Anticonvulsant activity in Wistar albino rat assessed as protection against maximal electroshock-induced seizures by measuring duration of limb extension at 10 mg/kg, po pretreated for 1 hr followed by maximal electroshock challenge (reference value: 16 +/- 1 secs); type: functional; summary of the method: as §1
Rattus norvegicus [3] = assay: Anticonvulsant activity in Wistar albino rat assessed as protection against […] at 10 mg/kg, po pretreated for 1 hr followed by pentylenetetrazole challenge measured over 300 secs relative to control; type: functional
Rattus norvegicus [4] = assay: Anticonvulsant activity in Wistar albino rat assessed as protection against subcutaneous pentylenetetrazole-induced seizures by measuring latency period at 10 mg/kg, po pretreated for 1 hr followed by pentylenetetrazole challenge measured over 300 secs (reference value: 72 +/- 2 secs); type: functional
Mus musculus = assay: Toxicity in Swiss albino mouse up to 100 mg/kg, po measured over 7 days; type: organism-based; design: dose 100 mg/kg, route oral; conditions: in vivo, 168 h
Summary of the method: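 Acute oral toxicity followed OECD-425. Swiss albino mice (18–20 g), 5 per group, were dosed orally at different levels and observed for death over seven days.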

Rattus norvegicus [5] = assay: Anticonvulsant activity in Wistar albino rat assessed as protection against subcutaneous pentylenetetrazole-induced mortality at 5 mg/kg, ip pretreated for 1 hr followed by pentylenetetrazole challenge measured over 300 secs relative to control; type: functional; conditions: sc
Rattus norvegicus [6] = assay: Anticonvulsant activity in Wistar albino rat assessed as protection against subcutaneous pentylenetetrazole-induced seizures by measuring latency period at 5 mg/kg, ip pretreated for 1 hr followed by pentylenetetrazole challenge measured over 300 secs (reference value: 72 +/- 2 secs); type: functional
Rattus norvegicus [7] = assay: Anticonvulsant activity in Wistar albino rat assessed as protection against subcutaneous pentylenetetrazole-induced mortality at 30 mg/kg, po pretreated for 1 hr followed by pentylenetetrazole challenge relative to control; type: functional
Rattus norvegicus [8] = assay: Anticonvulsant activity in Wistar albino rat assessed as protection against maximal electroshock-induced electroconvulsive seizures at 30 mg/kg, po pretreated for 1 hr followed by maximal electroshock challenge relative to control; type: functional
Rattus norvegicus [9] = assay: Anticonvulsant activity in Wistar albino rat assessed as protection against maximal electroshock-induced seizures by measuring duration of limb extension at 30 mg/kg, po pretreated for 1 hr followed by maximal electroshock challenge (reference value: 16 +/- 1 secs); type: functional
Rattus norvegicus [10] = assay: Anticonvulsant activity in Wistar albino rat assessed as protection against subcutaneous pentylenetetrazole-induced seizures by measuring latency period at 30 mg/kg, po pretreated for 1 hr followed by pentylenetetrazole challenge measured over 300 secs (reference value: 72 +/- 2 secs); type: functional

CCOC(=O)C(C(=O)OCC)N1C(C)=C(C(=O)OC)CC(C(=O)OC)=C1C
Activity (Rattus norvegicus [1]): 14.5% | Time (Rattus norvegicus [2]): 13 s | mortality at 10 mg/kg (Rattus norvegicus [3]): 0% | Time (Rattus norvegicus [4]): 126 s | Activity (Mus musculus): Non-toxic

CCOC(=O)C1=C(C)N(C(C(=O)OCC)C(=O)OCC)C(C)=C(C(=O)OCC)C1
Activity (Rattus norvegicus [1]): 41.6% | Time (Rattus norvegicus [2]): 9 s | mortality at 10 mg/kg (Rattus norvegicus [3]): 0% | Time (Rattus norvegicus [4]): 192 s | Activity (Mus musculus): Non-toxic

CCOC(=O)C(C(=O)OCC)N1C(C)=C(C(=O)OC)C(c2ccccc2)C(C(=O)OC)=C1C
Activity (Rattus norvegicus [1]): 25% | Time (Rattus norvegicus [2]): 12 s | mortality at 10 mg/kg (Rattus norvegicus [3]): 33.3% | Time (Rattus norvegicus [4]): >300 s | Activity (Mus musculus): Non-toxic

CCOC(=O)C1=C(C)N(C(C(=O)OCC)C(=O)OCC)C(C)=C(C(=O)OCC)C1c1ccccc1
Activity (Rattus norvegicus [1]): 16.6% | Time (Rattus norvegicus [2]): 13 s | mortality at 10 mg/kg (Rattus norvegicus [3]): 0% | Time (Rattus norvegicus [4]): 283 s | Activity (Mus musculus): Non-toxic

CCOC(=O)C(C(=O)OCC)N1C(C)=C(C(=O)OC)C(c2ccccc2[N+](=O)[O-])C(C(=O)OC)=C1C
Activity (Rattus norvegicus [1]): 39.6% | Time (Rattus norvegicus [2]): 10 s | mortality at 10 mg/kg (Rattus norvegicus [3]): 0% | Time (Rattus norvegicus [4]): 295 s | Activity (Mus musculus): Non-toxic

CCOC(=O)C1=C(C)N(C(C(=O)OCC)C(=O)OCC)C(C)=C(C(=O)OCC)C1c1ccccc1[N+](=O)[O-]
Activity (Rattus norvegicus [1]): 22.9% | Time (Rattus norvegicus [2]): 12 s | mortality at 10 mg/kg (Rattus norvegicus [3]): 0% | Time (Rattus norvegicus [4]): 230 s | Activity (Mus musculus): Non-toxic

CCOC(=O)C(C(=O)OCC)N1C(C)=C(C(=O)OC)C(Cc2ccccc2)C(C(=O)OC)=C1C
Activity (Rattus norvegicus [1]): 14.5% | Time (Rattus norvegicus [2]): 14 s | mortality at 10 mg/kg (Rattus norvegicus [3]): 33.3% | Time (Rattus norvegicus [4]): 285 s | Activity (Mus musculus): Non-toxic

CCOC(=O)C1=C(C)N(C(C(=O)OCC)C(=O)OCC)C(C)=C(C(=O)OCC)C1Cc1ccccc1
Activity (Rattus norvegicus [1]): 10.4% | Time (Rattus norvegicus [2]): 14 s | mortality at 10 mg/kg (Rattus norvegicus [3]): 66.6% | Time (Rattus norvegicus [4]): 265 s | Activity (Mus musculus): Non-toxic

CCOC(=O)C(C(=O)OCC)N1C(C)=C(C(=O)OC)C(CCc2ccccc2)C(C(=O)OC)=C1C
Activity (Rattus norvegicus [1]): 20.8% | Time (Rattus norvegicus [2]): 13 s | mortality at 10 mg/kg (Rattus norvegicus [3]): 66.6% | Time (Rattus norvegicus [4]): >300 s | Activity (Mus musculus): Non-toxic

CCOC(=O)C1=C(C)N(C(C(=O)OCC)C(=O)OCC)C(C)=C(C(=O)OCC)C1CCc1ccccc1
Activity (Rattus norvegicus [1]): 8.3% | Time (Rattus norvegicus [2]): 15 s | mortality at 10 mg/kg (Rattus norvegicus [3]): 33.3% | Time (Rattus norvegicus [4]): 246 s | Activity (Mus musculus): Non-toxic

CCOC(=O)C(C(=O)OCC)N1C(C)=C(C(=O)OC)C(/C=C/c2ccccc2)C(C(=O)OC)=C1C
Activity (Rattus norvegicus [1]): 41.6% | Time (Rattus norvegicus [2]): 9 s | mortality at 10 mg/kg (Rattus norvegicus [3]): 100% | Time (Rattus norvegicus [4]): 268 s | Activity (Mus musculus): Non-toxic

CCOC(=O)C1=C(C)N(C(C(=O)OCC)C(=O)OCC)C(C)=C(C(=O)OCC)C1/C=C/c1ccccc1
Activity (Rattus norvegicus [1]): 22.9% | Time (Rattus norvegicus [2]): 12 s | mortality at 10 mg/kg (Rattus norvegicus [3]): 0% | Time (Rattus norvegicus [4]): >300 s | Activity (Mus musculus): Non-toxic

CCOC(=O)C(C(=O)OCC)N1C(C)=C(C(=O)OC)C(/C=C/c2ccc([N+](=O)[O-])cc2)C(C(=O)OC)=C1C
Activity (Rattus norvegicus [1]): 52.1% | Time (Rattus norvegicus [2]): 7 s | mortality at 10 mg/kg (Rattus norvegicus [3]): 0% | Time (Rattus norvegicus [4]): >300 s | Activity (Mus musculus): Non-toxic

CCOC(=O)C1=C(C)N(C(C(=O)OCC)C(=O)OCC)C(C)=C(C(=O)OCC)C1/C=C/c1ccc([N+](=O)[O-])cc1
Activity (Rattus norvegicus [1]): 50% | Time (Rattus norvegicus [2]): 8 s | mortality at 10 mg/kg (Rattus norvegicus [3]): 0% | Time (Rattus norvegicus [4]): >300 s | Activity (Mus musculus): Non-toxic

CN1C(=O)CN=C(c2ccccc2)c2cc(Cl)ccc21 [DIAZEPAM]
mortality at 5 mg/kg (Rattus norvegicus [5]): 66.6% | Time (Rattus norvegicus [6]): 266 s

COC(=O)C1=C(C)NC(C)=C(C(=O)OC)C1c1ccccc1[N+](=O)[O-] [NIFEDIPINE]
mortality at 30 mg/kg (Rattus norvegicus [7]): 33.3% | Activity (Rattus norvegicus [8]): 56.8% | Time (Rattus norvegicus [9]): 7 s | Time (Rattus norvegicus [10]): 215 s

O=C1NC(=O)C(c2ccccc2)(c2ccccc2)N1 [PHENYTOIN]
Activity (Rattus norvegicus [8]): 62.5% | Time (Rattus norvegicus [9]): 6 s
